# SDO1 yeast rescue – restores growth of sdo1-depleted yeast | S. cerevisiae sdo1-depleted JHY4D growth rescue, OD600 30 h; hits give high values; pdr5 snq2 efflux-pump mutant strain | AID 817 | 140,000 tested, 0.21% active | z-score at 10 µM;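 active = z-score above 3 at both the 24 hr and the 30 hr optical density reads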
# RAM inhibit – inhibitors of the yeast RAM network. inhibition, % at 50 µM. S. cerevisiae dse1pr::URA3 reporter, 5-FOA growth OD615, 2 d; analog-sensitive cbk1-as2 kinase mutant strain. 190,000 tested, 1.8% active;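 active = inhibition above a set limit, 3 SD over mean compound inhibition, cut at about 8.4% in these data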;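 also: inhibition rescues growth on 5-FOA so higher OD means more RAM inhibition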
# BB579 growth dn – chemicals that inhibit yeast BB579 growth in restrictive medium (lifespan-shortening candidates). S. cerevisiae BB579 growth, OD615, 48 h. inhibition, % at 10 µM. 140,000 tested, 0.51% active. AID 804;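 active = inhibition above a set limit, 3 SD over the mean compound inhibition, cut at about 44% in these data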
#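 test system = yeast BB579 (DeaD) | buffer or medium = restrictive CSMM-D medium | doses = single compound dose of 10 µM, 0.25% DMSO final | times = 4 h preincubation and 48 h exposure at 30 °C | technique = culture absorbance at 615 nm | benchmarks = amphotericin B 10 µg/mL, positive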
# Yeast life ext – extends the lifespan of yeast | S. cerevisiae growth with nicotinamide, OD615; deaD strain in restrictive glucose medium | inhibition of the nicotinamide effect, % at 10 µM | 130,000 tested, 0.68% active;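 active = inhibition above a set limit, placed 3 SD over the median of all compounds, cut at about 26% in these data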
#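 Test system: DeaD-strain S. cerevisiae / Buffer or medium: restrictive glucose medium / Also added: nicotinamide 1.5 mM / Doses: one concentration, 10 µM, DMSO 0.25% / Schedule: 48 h at 30 °C / Signal: OD615 measurement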
# Numbers stand for hits; - = inactive; . = not tested or not shown; ! = not active in a repeat. Rows were chosen to be rich in hits. Some 2.7% of all compounds tested hit in one or more screens of this group.
SMILES,SDO1 yeast rescue,RAM inhibit,BB579 growth dn,Yeast life ext
O=[N+]([O-])c1ccc(N2CCC(=NOCc3ccc(Cl)cc3)CC2)cc1,-,11.3,-,-
O=C(O)CCCNc1cc(N2CCC3(CC2)OCCO3)c2noc3c2c1C(=O)c1ccccc1-3,-,8.7,-,-
CC1(C)N([O-])C2=C(c3ccccc3C2=O)[N+](=O)C1(C)C,-,-,-,52.5
O=c1[nH]c2ccccc2c2nc3ccccn3c12,-,-,79.8,-
Cc1cc(C)cc(Oc2ccc(NC(=O)C3CC=CCC3C(=O)O)cc2)c1 (stereo not given),.,-,.,.
CSC1=NSC2=NC(=O)/C(=C/c3coc4ccc(O)cc4c3=O)C(=N)N12,-,-,-,-
Cc1ccc(-c2nnc3cccc(Cl)n23)cc1,.,-,.,.
Cc1ccc(C2C(/C=C3/SC(=S)NC3=O)=C(c3cccs3)Oc3ccccc32)cc1 (stereo not given),-,10,-,-
COc1cc(/C=N/NC(=O)c2cccc([N+](=O)[O-])c2)ccc1OCc1ccccc1,-,-,-,-
O=C(COC(=O)CNC(=O)c1ccccc1)Nc1cccc(Br)c1,-,-,-,-
COc1ccccc1CNC(=O)c1ccc(-c2ccccc2C(F)(F)F)o1,-,-,-,-
C=CCn1cn[nH]c1=S,.,-,.,.
COc1ccccc1NC(=O)CSc1nnc(-c2ccncc2)o1,-,-,-,-
CCOc1ccccc1C(=O)N[C@H](C(=O)Nc1cc(S(=O)(=O)N(C)C)ccc1OC)C(C)C,.,-,.,.
O=C(CCNC(=O)Cn1ccc2ccccc2c1=O)NCCc1ccccc1Cl,-,-,-,-
O=C(Nc1cccc(C(F)(F)F)c1)C(Sc1cccc[n+]1[O-])c1ccccc1 (stereo not given),-,-,59,-
O=C(O)c1cc(-c2ccco2)nc2ccc(Br)cc12,-,-,-,35.7!
Cc1ccc(O)c(-c2cc(-c3cccc(F)c3)n[nH]2)c1,-,-,99.1,-
Cc1ccc(-c2cc(-c3ccccc3C)[nH]n2)c(O)c1,-,-,100.0,.
O=C(CSc1ncnc2ccccc12)NCC(=O)c1ccccc1,.,-,.,.
O=C1NC(=O)/C(=C/C(=O)N2CCOCC2)S1,.,-,.,.
O=C(CCSc1nc(-c2ccco2)cc(C(F)(F)F)n1)NCc1cccs1,-,10.2,-,.
Cn1c(/C=C(\C#N)C(N)=S)ccc1-c1ccc(Br)cc1,.,9.6,.,.
Nc1nonc1C(=O)NCCN=Cc1cc(Cc2ccccc2)cc(Br)c1O,-,-,99.4,-
c1ccc(-c2cc(N3CCOCC3)nc3ccccc23)cc1,-,-,-,94.2
SMILES,SDO1 yeast rescue,RAM inhibit,BB579 growth dn,Yeast life ext
CN(C)c1ccc(S(=O)(=O)c2ccc(Cl)cc2)cc1,-,-,-,71
Cc1nc2ccccc2c2nc3ccccc3n12,-,-,92,-
CCOC(=O)c1cc2c(=O)n3ccccc3nc2n(C(C)C)c1=NC(=O)c1c(-c2c(F)cccc2Cl)noc1C,-,10.0,-,-
CN(C)Cc1c(O)c(Cl)cc2c3c(c(=O)oc12)CCCC3,-,-,-,30
c1ccc(CSc2nnc(Cc3ccccc3)o2)cc1,.,-,.,.
COC(=O)c1ccc(CSc2nc3ccccc3o2)cc1,-,8.8,-,-
Cc1ccc(Nc2nc3ccccc3nc2-n2nc(C)cc2C)cc1,-,8.7,-,-
Cc1nc(Cl)c(C(=O)NC(=O)NCc2ccccc2)c(C)c1Cl,-,-,-,-
O=C(Cn1c2[n+](c3ccccc31)CC(O)CS2)c1ccccc1 (stereo not given),.,-,.,.
COc1ccccc1NC(C#N)c1ccccc1OCc1ccccc1 (stereo not given),-,-,-,30.5
COc1ccccc1CNC(=O)c1ccc(-c2ccccc2Cl)o1,-,10.0,-,-
COc1ccccc1CNC(=O)C(=O)Nc1nccs1,.,-,.,.
COC(=O)c1ccc(C(=O)OC)c(NC(=O)CSCc2ccc(Br)cc2)c1,-,11.0,-,-
N#CCSc1nc2cc(C(=O)N3CCC(C(N)=O)CC3)ccc2c2nc3ccccc3n12,-,-,-,-
COc1ccc(CSc2nnc(Cc3sc(-c4ccccc4)nc3-c3ccccc3)o2)cc1,-,9.6,-,-
COc1ccc(NC(=O)c2ccc(-n3cccn3)nc2)c(OC)c1,-,-,-,-

# Screening data deposited in PubChem by several laboratories.
